The source made the active and inactive calls.
target: Cannabinoid receptor 2 (Homo sapiens, UniProt P34972); assay: Agonist activity at human CB2 receptor expressed in CHO cells coexpressing Galpha16 assessed as reduction in forsklin-induced cAMP production incubated for 30 mins by cAMP Hunter assay based […] analysis; format: functional, cell-based; details: read-out: EC50
Outline: (§1)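 CHO cells expressing human CB1 or CB2 with Gα16, seeded overnight at 37 °C. Test compounds in stimulation buffer with 1 mM IBMX, 0.25% BSA and forskolin, 30 min at 37 °C. Cells lysed, cAMP read by enzyme fragment complementation chemiluminescence kit. Triplicate per dilution. Efficacy relative to CP-55940 reference run twice per plate. EC50 from means.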

Sequence of Cannabinoid receptor 2 (P34972 whole entry, the tested form may be a part): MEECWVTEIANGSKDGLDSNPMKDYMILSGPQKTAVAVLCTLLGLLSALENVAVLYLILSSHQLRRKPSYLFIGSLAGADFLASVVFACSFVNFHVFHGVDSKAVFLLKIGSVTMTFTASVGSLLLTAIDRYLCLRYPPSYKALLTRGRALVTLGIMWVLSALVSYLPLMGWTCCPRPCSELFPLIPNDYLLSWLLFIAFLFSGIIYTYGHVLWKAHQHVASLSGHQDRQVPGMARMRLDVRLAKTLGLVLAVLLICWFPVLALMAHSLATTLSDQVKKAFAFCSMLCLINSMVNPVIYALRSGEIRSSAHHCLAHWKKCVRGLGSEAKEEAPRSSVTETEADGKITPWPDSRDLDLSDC

| SMILES | EC50 [µM] |
| --- | --- |
| Cc1c(CC(=O)NCC2CC2)c2cc(F)ccc2n1CCN1CCOCC1 | 3.1 |
| Cc1c(CCN2CCOCC2)c2cc(Cl)ccc2n1CC(=O)NC1CCCC1 | 16.1 |
| Cc1c(CCN2CCOCC2)c2cc(Br)ccc2n1CC(=O)NC1CCCC1 | 20.2 |
| Cc1c(CC(=O)NC2CC2)c2cc(F)ccc2n1CCN1CCOCC1 | 4.1 |
| Cc1c(CC(=O)NC2CCCC2)c2cc(F)ccc2n1CCN1CCOCC1 | 0.476 |
| COc1ccc2c(c1)c(CCN1CCOCC1)c(C)n2CC(=O)NCc1ccc2c(c1)OCO2 | 28.1 |
| Cc1c(CCN2CCOCC2)c2cc(Br)ccc2n1CC(=O)NCC1CC1 | 5.4 |
| Cc1c(CC(=O)NC2CCCCC2)c2cc(F)ccc2n1CCN1CCOCC1 | > 100 |
| COc1ccc2c(c1)c(CCN1CCOCC1)c(C)n2CC(=O)N1CCCC1 | > 100 |
| Cc1c(CCN2CCOCC2)c2cc(Cl)ccc2n1C(=O)c1cccc(Cl)c1Cl | 0.117 |
| COc1ccc2c(c1)c(CCN1CCOCC1)c(C)n2C(=O)c1cccc(Cl)c1Cl | 0.0507 |
| Cc1c(CCN2CCOCC2)c2cc(F)ccc2n1CC(=O)NC1CC1 | 3.9 |
| COc1ccc2c(c1)c(CCN1CCOCC1)c(C)n2CC(=O)NC1CCCCC1 | 11.6 |
| Cc1c(CC(=O)NC2CCCCC2)c2cc(Cl)ccc2n1CCN1CCOCC1 | > 100 |
| Cc1c(CC(=O)NC2CCCC2)c2cc(Cl)ccc2n1CCN1CCOCC1 | 2.7 |
| COc1ccc2c(c1)c(CCN1CCOCC1)c(C)n2CC(=O)N1CCCCC1 | 41.9 |
| Cc1c(CC(=O)NC2CC2)c2cc(Cl)ccc2n1CCN1CCOCC1 | 1.2 |
| Cc1c(CCN2CCOCC2)c2cc(Cl)ccc2n1CC(=O)NCC1CC1 | 14.3 |
| COc1ccc2c(c1)c(CC(=O)NC1CCCCC1)c(C)n2CCN1CCOCC1 | > 100 |
| Cc1c(CCN2CCOCC2)c2cc(Br)ccc2n1C(=O)c1cccc(Cl)c1Cl | 0.0523 |
| COc1ccc2c(c1)c(CC(=O)N1CCCCC1)c(C)n2CCN1CCOCC1 | > 100 |
| COc1ccc2c(c1)c(CCN1CCOCC1)c(C)n2CC(=O)NC1CCCC1 | 5.6 |
| Cc1c(CCN2CCOCC2)c2cc(Br)ccc2n1CC(=O)NC1CC1 | 8.2 |
| Cc1c(CCN2CCOCC2)c2cc(F)ccc2n1CC(=O)NCC1CC1 | 4.2 |
| COc1ccc2c(c1)c(CCN1CCOCC1)c(C)n2CC(=O)NCC1CC1 | > 100 |
| Cc1c(CCN2CCOCC2)c2cc(F)ccc2n1CC(=O)NC1CCCC1 | 5.5 |
| Cc1c(CC(=O)NCC2CC2)c2cc(Cl)ccc2n1CCN1CCOCC1 | 0.594 |
| COc1ccc2c(c1)c(CCN1CCOCC1)c(C)n2C(=O)N1CCCC1 | 26.4 |

target: Cannabinoid receptor 1 (Homo sapiens, UniProt P21554); assay: Agonist activity at human CB1 receptor expressed in CHO cells coexpressing Galpha16 assessed as reduction in forsklin-induced cAMP production incubated for 30 mins by cAMP Hunter assay based […] analysis; format: cell-based; details: cho; outline: as §1
Sequence (P21554 whole entry): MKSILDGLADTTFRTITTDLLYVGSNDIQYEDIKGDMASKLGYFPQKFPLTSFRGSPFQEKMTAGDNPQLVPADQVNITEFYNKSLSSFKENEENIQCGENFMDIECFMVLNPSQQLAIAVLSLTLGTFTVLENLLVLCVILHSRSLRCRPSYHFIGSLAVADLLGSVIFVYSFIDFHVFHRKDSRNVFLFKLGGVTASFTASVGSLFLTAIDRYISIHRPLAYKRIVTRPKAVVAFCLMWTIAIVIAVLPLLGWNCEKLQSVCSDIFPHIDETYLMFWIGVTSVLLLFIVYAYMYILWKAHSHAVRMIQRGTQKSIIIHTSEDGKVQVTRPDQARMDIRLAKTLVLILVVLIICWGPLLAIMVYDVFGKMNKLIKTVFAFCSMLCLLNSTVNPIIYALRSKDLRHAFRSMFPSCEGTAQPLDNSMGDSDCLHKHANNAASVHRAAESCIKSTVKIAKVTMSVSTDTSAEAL

| SMILES | EC50 |
| --- | --- |
| Cc1c(CC(=O)NCC2CC2)c2cc(F)ccc2n1CCN1CCOCC1 | Not Active |
| Cc1c(CCN2CCOCC2)c2cc(Cl)ccc2n1CC(=O)NC1CCCC1 | Not Active |
| Cc1c(CCN2CCOCC2)c2cc(Br)ccc2n1CC(=O)NC1CCCC1 | Not Active |
| Cc1c(CC(=O)NC2CC2)c2cc(F)ccc2n1CCN1CCOCC1 | Not Active |
| Cc1c(CC(=O)NC2CCCC2)c2cc(F)ccc2n1CCN1CCOCC1 | Not Active |
| COc1ccc2c(c1)c(CCN1CCOCC1)c(C)n2CC(=O)NCc1ccc2c(c1)OCO2 | Not Active |
| Cc1c(CCN2CCOCC2)c2cc(Br)ccc2n1CC(=O)NCC1CC1 | Not Active |
| Cc1c(CC(=O)NC2CCCCC2)c2cc(F)ccc2n1CCN1CCOCC1 | Not Active |
| COc1ccc2c(c1)c(CCN1CCOCC1)c(C)n2CC(=O)N1CCCC1 | Not Active |
| Cc1c(CCN2CCOCC2)c2cc(F)ccc2n1CC(=O)NC1CC1 | Not Active |
| COc1ccc2c(c1)c(CCN1CCOCC1)c(C)n2CC(=O)NC1CCCCC1 | Not Active |
| Cc1c(CC(=O)NC2CCCCC2)c2cc(Cl)ccc2n1CCN1CCOCC1 | Not Active |
| Cc1c(CC(=O)NC2CCCC2)c2cc(Cl)ccc2n1CCN1CCOCC1 | Not Active |
| COc1ccc2c(c1)c(CCN1CCOCC1)c(C)n2CC(=O)N1CCCCC1 | Not Active |
| Cc1c(CC(=O)NC2CC2)c2cc(Cl)ccc2n1CCN1CCOCC1 | Not Active |
| Cc1c(CCN2CCOCC2)c2cc(Cl)ccc2n1CC(=O)NCC1CC1 | Not Active |
| COc1ccc2c(c1)c(CC(=O)NC1CCCCC1)c(C)n2CCN1CCOCC1 | Not Active |
| COc1ccc2c(c1)c(CC(=O)N1CCCCC1)c(C)n2CCN1CCOCC1 | Not Active |
| COc1ccc2c(c1)c(CCN1CCOCC1)c(C)n2CC(=O)NC1CCCC1 | Not Active |
| Cc1c(CCN2CCOCC2)c2cc(Br)ccc2n1CC(=O)NC1CC1 | Not Active |
| Cc1c(CCN2CCOCC2)c2cc(F)ccc2n1CC(=O)NCC1CC1 | Not Active |
| COc1ccc2c(c1)c(CCN1CCOCC1)c(C)n2CC(=O)NCC1CC1 | Not Active |
| Cc1c(CCN2CCOCC2)c2cc(F)ccc2n1CC(=O)NC1CCCC1 | Not Active |
| Cc1c(CC(=O)NCC2CC2)c2cc(Cl)ccc2n1CCN1CCOCC1 | Not Active |
| COc1ccc2c(c1)c(CCN1CCOCC1)c(C)n2C(=O)N1CCCC1 | Not Active |

same assay, conditions: read-out: EC50

| SMILES | EC50 [µM] |
| --- | --- |
| Cc1c(CCN2CCOCC2)c2cc(Cl)ccc2n1C(=O)c1cccc(Cl)c1Cl | 79.8 |
| COc1ccc2c(c1)c(CCN1CCOCC1)c(C)n2C(=O)c1cccc(Cl)c1Cl | 16.1 |
| Cc1c(CCN2CCOCC2)c2cc(Br)ccc2n1C(=O)c1cccc(Cl)c1Cl | > 100 |

tested on: Rattus norvegicus; assay: (§2) Antiinflammatory hyperalgesic activity against complete freund's adjuvant-induced mechanical hyperalgesic Sprague-Dawley rat model assessed as decrease in IL-6 production in paw skin at 10 mg/kg, ip pretreated with CFA for 24 hrs followed by compound administration and measured after 1 hr by ELISA relative to control; format: functional; details: not given
Outline: (§3)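 Male Sprague-Dawley rats, 180–200 g, isoflurane anaesthesia. Left hind paw given intraplantar 50% CFA (50 µL in 0.9% saline), or saline. At 24 h, single i.p. dose of drug, antagonist, combination or vehicle (2 mL kg-1). 1 h after dosing, paw skin taken and homogenised in ice-cold buffer with protease inhibitor, then centrifuged. IL-1β, IL-6 and TNF-α in supernatant by ELISA. n = 6, one-way ANOVA with Tukey test.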

| SMILES | fold change (FC) |
| --- | --- |
| COc1ccc2c(c1)c(CCN1CCOCC1)c(C)n2C(=O)c1cccc(Cl)c1Cl | 2.5 |

tested on: Rattus norvegicus; assay: (§4) Antiinflammatory hyperalgesic activity against complete freund's adjuvant-induced mechanical hyperalgesic Sprague-Dawley rat model assessed as paw withdraw latency at 10 mg/kg, ip pretreated with CFA for 24 hrs followed by compound administration and measured at 24 hrs by analgesiometer analysis; format: functional, organism-based; details: not given
Outline: (§5)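 Male Sprague-Dawley rats, 180–200 g. Baseline mechanical paw withdrawal threshold taken with analgesiometer pressure on left hind paw, cut-off 250 g, endpoint complete withdrawal. Intraplantar 50% CFA (50 µL in 0.9% saline) under isoflurane. At 24 h, pre-drug threshold, then single i.p. dose of 0.0025–10 mg kg-1, antagonist combination or vehicle (2 mL kg-1). Thresholds read 1–24 h after dosing. % reversal = (post − pre)/(baseline − pre) × 100.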

| SMILES | Activity |
| --- | --- |
| COc1ccc2c(c1)c(CCN1CCOCC1)c(C)n2C(=O)c1cccc(Cl)c1Cl | inactive |

tested on: Rattus norvegicus; assay: as §4, with “assessed as increase in paw withdraw” for “assessed as paw withdraw”, “measured at 1 hr to 9 hrs by” for “measured at 24 hrs by”; format: functional, organism-based; details: not given; outline: as §5

| SMILES | Activity |
| --- | --- |
| COc1ccc2c(c1)c(CCN1CCOCC1)c(C)n2C(=O)c1cccc(Cl)c1Cl | Active |

tested on: Rattus norvegicus; assay: as §2, with “TNF alpha” for “IL-6”; format: functional; details: not given; outline: as §3

| SMILES | fold change (FC) |
| --- | --- |
| COc1ccc2c(c1)c(CCN1CCOCC1)c(C)n2C(=O)c1cccc(Cl)c1Cl | 1.6 |

tested on: Rattus norvegicus; assay: as §2, with “IL-1 beta” for “IL-6”; format: functional; details: not given; outline: as §3

| SMILES | fold change (FC) |
| --- | --- |
| COc1ccc2c(c1)c(CCN1CCOCC1)c(C)n2C(=O)c1cccc(Cl)c1Cl | 1.4 |

tested on: not listed separately; assay: Selectivity ratio of EC50 for human CB1 receptor expressed in CHO cells coexpressing Galpha16 to EC50 for human CB2 receptor expressed in CHO cells coexpressing Galpha16; details: not given
Outline: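 Ratio of EC50 values from the CB1 and CB2 cAMP assays in CHO-Gα16 cells: 30 min compound exposure at 37 °C with 1 mM IBMX and forskolin, chemiluminescent cAMP read-out, triplicates.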

| SMILES | Ratio EC50 |
| --- | --- |
| Cc1c(CC(=O)NC2CCCC2)c2cc(F)ccc2n1CCN1CCOCC1 | >1000 |
| Cc1c(CCN2CCOCC2)c2cc(Cl)ccc2n1C(=O)c1cccc(Cl)c1Cl | >1000 |
| COc1ccc2c(c1)c(CCN1CCOCC1)c(C)n2C(=O)c1cccc(Cl)c1Cl | >1000 |
| Cc1c(CCN2CCOCC2)c2cc(Br)ccc2n1C(=O)c1cccc(Cl)c1Cl | >1000 |
| Cc1c(CC(=O)NCC2CC2)c2cc(Cl)ccc2n1CCN1CCOCC1 | >1000 |
